# Hsp70 activator: Hsp70 transcriptional activators, primary screen, cell-based, HeLa, Hsp70 promoter luciferase, luminescence, 10 µM; 200,000 tested, 0.04% active; AID 1203, 2008; activation, % at 10 µM; HeLa Hsp70 promoter luciferase reporter; scaled: vehicle 0, proteasome-inhibitor control 100%;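 active = activation above the mean across all tested compounds plus 3 SD, cutoff set per campaign, cut at about 5.5% in these data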
# T cruzi repl: inhibitors of intracellular T. cruzi growth, primary screen, luminescence, NIH3T3 host cells. T. cruzi beta-gal in NIH3T3, 90 h. inhibition, % (concentration not given with the values). 300,000 tested, 1.4% active. AID 1885, 2009;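 active = mean inhibition across valid replicates above about 55%, limit read from the data; inconclusive = mean below that limit but half or more replicates reach it; inactive = mean below it, under half of replicates reach it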;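 note: signal also drops with host cell toxicity which is not excluded here; higher percent means less beta-gal luminescence so fewer parasites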
#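 System – NIH/3T3 host cells with β-galactosidase reporter T. cruzi · Doses – single 50 nL compound addition per well in DMSO · Reagent – 5000 T. cruzi trypomastigotes/well · Medium – Low-serum DMEM with 2% FBS · Timing – ≥90 h infection period, 3 h prior cell attachment · Evaluation – parasite load inhibition, % · Technique – GalScreen luminescence, 60 min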
# HSF1 inhib: HSF1 inhibitors in luciferase reporter cells, primary screen, cell-based, NIH3T3, luminescence; activity change, negative = inhibition, % at 7.5 µM (by protocol); AID 2098, 2009; 300,000 tested, 0.77% active; NIH3T3-HGL HSE-luciferase, MG132-induced, luminescence 8 h; active compounds read low;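 active = more than half of replicate wells show activity change below -50%, luminescence cut by over half; inconclusive = some wells, but at most half, below -50%; inactive = no replicate well below -50%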;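 note: luciferase reports HSF-1 transcriptional activity via heat shock element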
# L major viab: Leishmania major promastigote growth inhibition, primary screen; Leishmania major promastigotes, resazurin fluorescence viability; inhibition, % at 10 µM; 200,000 tested, 9% active; in the data active = inhibition above about 50%;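 note: promastigotes grown with compound for 44 hours at 28 °C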
# HSF-1 act: HSF-1 activators, primary screen, NIH3T3-HGL cells, MG132 stress, luminescence, single point; NIH3T3-HGL HSF-1 luciferase reporter, 8 h; 100% = twice DMSO control signal; AID 504408, 2011; activation, % at 9 µM; 300,000 tested, 1.7% active;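 active = mean replicate activation of at least 50% with a set share of replicates each reaching 50%; inconclusive = only one of those two conditions met; inactive = mean below 50% and too few replicates reaching it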
# Lmaj promast 1uM: Leishmania major promastigote growth inhibition, confirmation, 1 µM repeat of primary hits | AID 1258, 2008 | L. major promastigote growth, resazurin fluorescence, 48 h | shares compounds with L major viab | 1,100 tested, 13% active | inhibition, % at 1 µM;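 active = inhibition above about 50% in both repeat tests, limit read from the data; inconclusive = one repeat under the set limit, the other over it; inactive = both repeats under the set limit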
# Hits are given with their value; – = inactive; ? = inconclusive; · = no result shown. Shown is part of a subset that was picked to be rich in hits.
SMILES,Hsp70 activator,T cruzi repl,HSF1 inhib,L major viab,HSF-1 act,Lmaj promast 1uM
Cc1ccc(-c2cc(C(F)F)nc(NCc3cccnc3)n2)cc1,–,60,–,57,–,–
Cc1cc2c(cc1C)CSC(c1ccccc1O)SC2,–,–,–,97,–,–
COc1ccc(/C=C/CN2CCC(n3nccc3NC(=O)C3CCCC3)CC2)cc1,·,–,–,·,–,·
Cc1cccc(NC(=O)CCCCC(=O)Nc2cccc(C)c2)c1,·,·,–,·,–,·
CN(CCN1CCc2ccccc2C1)Cc1nc(Cc2ccccc2F)no1,–,·,·,85,·,72
O=C(/C=C/c1cccc([N+](=O)[O-])c1)NCCN1C(=O)S/C(=C\c2cccnc2)C1=O,–,–,–,60,–,–
O=C(Nc1ccc(Cl)cc1)N1CCSCC1,–,–,–,–,–,·
Cc1ccc(SCC(=O)NCCc2ccc(F)cc2)cc1,·,–,–,·,–,·
O=S(=O)(c1cccc(COc2c(Cl)cccc2Cl)c1)N1CCOCC1,·,–,–,·,–,·
Cc1cc(/C=C2\Sc3ccccc3N2C)cc(C)[n+]1CC1CCCO1 (stereo not given),–,·,·,101,·,101
CCC(C)NCCOc1ccc(Br)cc1 (stereo not given),–,–,–,82,–,–
CCN1C(=O)C(CC(=O)Nc2ccc(Br)cc2)N(CCCc2ccccc2)C1=S (stereo not given),–,56,–,92,–,–
C/C=C(\C)C(=O)Nc1cccc(C2=NOC3(C2)C[C@@H](C(N)=O)N(C(=O)c2cc([N+](=O)[O-])cc([N+](=O)[O-])c2C)C3)c1 (stereo not given in full),·,–,–,·,–,·
Oc1ccc(-c2nc3c4c(ncn3n2)-c2ccccc2CC42CCCC2)cc1,–,–,–,87,–,–
COc1ccc(-c2csc(/C(C#N)=C\c3cccc([N+](=O)[O-])c3)n2)cc1,–,–,–,–,–,·
O=C(O)c1cccnc1Sc1ccccc1,–,–,–,56,72,–
CCN(CC)CCNCc1cc(Br)ccc1OCC(=O)NCc1ccccc1,–,–,–,–,–,·
Cc1ccc(S(=O)(=O)Cn2nnnc2C(CC(C)C)N2CCN(C3CCCC3)CC2)cc1 (stereo not given),·,–,–,·,–,·
O=C(N/N=C/c1ccco1)c1cc([N+](=O)[O-])cc([N+](=O)[O-])c1,–,–,–,97,–,–
CCCCSc1nnc([C@H](CC(C)C)NC(=O)OC(C)(C)C)o1,–,–,–,76,–,–
CCC(C)NCCOc1ccc(C)cc1[N+](=O)[O-] (stereo not given),–,–,–,–,–,·
CCOC(=O)C1=C(C(F)(F)F)Nc2ncnn2C1c1cc(OC)ccc1OC (stereo not given),–,–,–,–,–,·
COc1ccc(Cn2c(-c3ccc(OC)cc3)nc3ccccc32)cc1,–,–,·,62,·,63
O=C(NCCc1c[nH]c2ccccc12)/C(=C\c1cccnc1)NC(=O)c1ccco1,–,–,–,61,–,–
CCOC(=O)C1CCN(Cc2ccc(OCc3ccccc3)c(OC)c2)CC1,·,–,–,·,–,·
SMILES,Hsp70 activator,T cruzi repl,HSF1 inhib,L major viab,HSF-1 act,Lmaj promast 1uM
Cc1[nH]c2ccccc2c1C(c1ccccn1)N1CCC(C(N)=O)CC1 (stereo not given),–,–,–,60,–,–
COC(=O)CNc1nc(-c2ccccc2F)nc2ccccc12,–,–,–,59,–,56
CC1(C)CN(c2ccccc2)N(C(=O)c2ccc(C#N)cc2)C1=O,–,·,·,54,·,–
O=C(CSc1nnc(CNC(=O)c2ccccc2)o1)NCCc1ccccc1,·,–,?,·,–,·
COc1ccc(N(C(=O)COc2cccc(C)c2)S(=O)(=O)c2ccc(C)cc2)cc1,–,–,–,52,–,–
CN1CCN(c2nc(C#N)cc(-c3ccccc3)n2)CC1,–,–,–,–,–,·
CCCCCCCCC/C(=N\O)c1ccccn1,–,63,–,87,–,–
COc1ccc2nc(N3C(=O)/C(=C/c4ccccc4)NC3=S)sc2c1,–,–,–,61,–,–
COc1ccccc1NC(=O)CN1CCC(C(=O)c2ccc(F)cc2)CC1,–,–,–,71,–,–
CC(C)N=C(NS(=O)(=O)c1ccccc1)C(Cl)(Cl)Cl,–,–,–,85,–,?
Cc1cc2nc(C3CCN(Cc4nnnn4Cc4ccccc4)CC3)[nH]c2cc1C,–,–,–,91,–,–
CCN(CC)CCN(C(=O)C1=COCCO1)c1nc2cc3c(cc2s1)OCO3,–,–,–,–,–,·
COCCN1C(=O)N(c2cccc(C)c2)C(=O)C1CC(=O)Nc1cc(OC)cc(OC)c1 (stereo not given),·,–,–,·,–,·
O=C1c2ccccc2NC(c2ccco2)N1O (stereo not given),–,–,–,–,–,·
CN(C)c1ccc(N2CN=C3SCC(=O)N3C2)cc1,–,?,–,62,–,–
Cc1ccc(C)c(C(=O)CSc2nc(C)cc(=O)[nH]2)c1,·,–,–,·,–,·
CC(C)(CC(=O)O)CC(=O)Nc1ccc(Cl)c(Cl)c1,·,–,–,·,–,·
Cn1nc([N+](=O)[O-])nc1Oc1ccccc1N,–,63,–,97,–,–
O=C(O)COc1ccccc1/C=N/NC(=O)c1ccc(F)cc1,–,–,–,–,–,·
CN(C)c1nc(Nc2ccc(F)cc2)nc(Oc2ccc(F)cc2)n1,·,–,–,·,–,·
CCCSc1nnc(Sc2nnnn2-c2ccccc2)s1,–,55,–,88,123,–
CCn1c(C(=O)NCc2cccnc2)cc2sc(Cl)cc21,–,62,–,81,–,–
N#CC1=C(N)OC2=C(C(=O)CCC2)C12C(=O)N1CCCc3cccc2c31 (stereo not given),–,–,–,60,–,–
N=C(N)c1ccc(OCCCCCOc2ccc(C(=N)N)cc2)cc1,–,–,–,100,–,100
CC1CCN(CCc2nc3cc(NS(=O)(=O)c4ccccc4)ccc3n2C)CC1,–,–,–,–,–,·
Cc1ccccc1C(=O)Oc1ccc(Sc2ccc(O)cc2)cc1,–,–,–,54,–,–
COc1ccc(OC)c(NC(=O)COC(=O)/C=C/c2ccc(Cl)cc2)c1,–,–,–,–,–,·
Cc1cc(C=O)c2c(c1)C=CC1(Oc3ccccc3C(=O)N1C)O2 (stereo not given),–,–,–,100,–,–
